# Active and inactive are the calls of the source. No cut-off for these calls is given here.
# Key:
# [1] = target: T1, Dual specificity protein kinase CLK1/CLK4 (Homo sapiens, UniProt Q9HAZ1+P49759); test: Inhibition of CLK1/4 in human HepG2 cells assessed as down regulation of HDAC1 expression at 20 uM after 3 days by Western blot analysis relative to control; type: cell-based
# In short: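 HepG2 cells were grown in DMEM to 70% confluency, then the medium was replaced with compound diluted in DMEM. After 3 days, total protein was immunoblotted with monoclonal antibodies including HDAC1 and p70S6K.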
# [2] = target: T1, Dual specificity protein kinase CLK1/CLK4; test: Inhibition of CLK1/4 in human T24 cells assessed as down regulation of EGFR expression at 10 uM after 3 days by Western blot analysis relative to control; type: cell-based
# In short: (§1)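 T24 or MDA-MB-231 cells were grown in DMEM to 70% confluency. The medium was replaced with compound diluted in DMEM, and cells were kept 3 days. Total protein was immunoblotted with monoclonal antibodies in 3% BSA/PBS against EGFR, p70S6K α, PARP-1, ERK2, HDAC1, CD44, PCNA and GRP94.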
# MDA-MB-231 [3] = test: Down regulation of PCNA expression in human MDA-MB-231 cells at 2.5 to 20 uM after 3 days by Western blot analysis; type: functional, cell-based; in short: as §1
# [4] = target: T2, Dual specificity tyrosine-phosphorylation-regulated kinase 1A (Homo sapiens, UniProt Q13627); test: Inhibition of N-terminal His6-tagged recombinant human Dyrk1A expressed in Escherichia coli BL21 (DE3) using KKISGRLSPIMTEQ-NH2 as substrate after 15 mins in presence of [gamma-32]-ATP
# [5] = target: Dual specificity tyrosine-phosphorylation-regulated kinase 4 (Homo sapiens) (UniProt Q9NR20); test: Inhibition of DYRK4 (unknown origin) using KKISGRLSPIMTEQ-NH2 as substrate at 1 uM after 15 mins in presence of [gamma-32P]-ATP
# [6] = target: Dual specificity protein kinase CLK2 (Mus musculus, UniProt O35491); test: Inhibition of recombinant GST-tagged mouse CLK2 using GRSRSRSRSRSR as substrate after 30 mins in presence of [gamma-32P]-ATP by scintillation counting method
# MDA-MB-231 [7] = test: Down regulation of PARP1 expression in human MDA-MB-231 cells at 2.5 to 20 uM after 3 days by Western blot analysis; type: functional, cell-based; in short: as §1
# [8] = target: T1, Dual specificity protein kinase CLK1/CLK4; test: Inhibition of CLK1/4 in human MDA-MB-231 cells assessed as down regulation of S6 kinase expression after 3 days by Western blot analysis; type: cell-based; in short: as §1
# [9] = target: Serine/threonine-protein kinase 17A (Homo sapiens) (UniProt Q9UEE5); test: Inhibition of STK17A (unknown origin) at 1 uM after 15 mins
# In short: (§2)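 Tested in a commercial kinase profiling panel at an ATP concentration of 100 μM. Data are the mean of duplicates that differed by less than 7%.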
# T-24 [10] = test: Down regulation of CD44 expression in human T24 cells at 1.25 to 10 uM after 3 days by Western blot analysis; type: functional, cell-based; in short: as §1
# [11] = target: Dual specificity protein kinase CLK1 (Homo sapiens, UniProt P49759); test: Inhibition of recombinant human GST-tagged Clk1 expressed in Escherichia coli at 100 nM using RS repeat substrate peptide after 15 mins in presence of [gamma-32]-ATP
# T-24 [12] = test: Down regulation of PARP1 expression in human T24 cells at 1.25 to 10 uM after 3 days by Western blot analysis; type: functional, cell-based; in short: as §1
# [13] = target: Dual specificity protein kinase CLK4 (Mus musculus) (UniProt O35493); test: Inhibition of recombinant GST-tagged mouse CLK4 using GRSRSRSRSRSR as substrate at 1 uM after 30 mins in presence of [gamma-32P]-ATP by scintillation counting method
# [14] = target: T1, Dual specificity protein kinase CLK1/CLK4; test: Inhibition of CLK1/4 in human T24 cells assessed as down regulation of HDAC1 expression at 5 uM after 3 days by Western blot analysis relative to control; type: cell-based; in short: as §1
# [15] = target: Serine/threonine-protein kinase haspin (Homo sapiens) (UniProt Q8TF76); test: Inhibition of MBP-Haspin (unknown origin) at 1 uM after 10 mins by TR-FRET assay; in short: as §2
# [16] = target: T1, Dual specificity protein kinase CLK1/CLK4; test: Inhibition of CLK1/4 in human T24 cells assessed as down regulation of EGFR expression at 1.25 uM after 3 days by Western blot analysis relative to control; type: cell-based; in short: as §1
# [17] = target: T1, Dual specificity protein kinase CLK1/CLK4; test: Inhibition of CLK1/4 in human T24 cells assessed as down regulation of HDAC1 expression after 3 days by Western blot analysis; type: cell-based; in short: as §1
# [18] = target: T1, Dual specificity protein kinase CLK1/CLK4; test: Inhibition of CLK1/4 in human MDA-MB-231 cells assessed as down regulation of EGFR expression after 3 days by Western blot analysis; type: cell-based; in short: as §1
# [19] = target: SRSF protein kinase 2 (Homo sapiens) (UniProt P78362); test: Inhibition of SRPK2 (unknown origin) at 1 uM; in short: as §2
# T-24 [20] = test: Down regulation of ERK2 expression in human T24 cells at 1.25 to 10 uM after 3 days by Western blot analysis; type: functional, cell-based; in short: as §1
# [21] = target: T2, Dual specificity tyrosine-phosphorylation-regulated kinase 1A; test: Inhibition of N-terminal His6-tagged recombinant human Dyrk1A expressed in Escherichia coli BL21 (DE3) using KKISGRLSPIMTEQ-NH2 as substrate at 1 uM after 15 mins in presence of [gamma-32]-ATP; conditions: 0.25 h
# [22] = target: Dual specificity protein kinase CLK2 (Mus musculus) (UniProt O35491); test: Inhibition of recombinant GST-tagged mouse CLK2 using GRSRSRSRSRSR as substrate at 1 uM after 30 mins in presence of [gamma-32P]-ATP by scintillation counting method
# PBL = test: Cytotoxicity against human PBL after 2 days by MTT assay; type: cell-based; conditions: 48 h
# In short: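 Cells plated at 30 000 per well with test compounds or DMSO control for 2 days, then MTT read-out. LC50 reported as the mean of at least two independent experiments.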
# [23] = Cytotoxicity against HEK293 cells assessed as growth inhibition; type: cell-based; conditions: human
# In short: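 Cytotoxicity was tested in proliferating HEK293 cells with GI50 as the read-out. Data are the mean of at least two independent experiments.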
# [24] = target: T1, Dual specificity protein kinase CLK1/CLK4; test: Inhibition of CLK1/4 in human MDA-MB-231 cells assessed as down regulation of EGFR expression at 2.5 uM after 3 days by Western blot analysis relative to control; type: cell-based; in short: as §1
# [25] = target: Dual specificity protein kinase CLK3 (Mus musculus) (UniProt O35492); test: Inhibition of recombinant GST-tagged mouse CLK3 using GRSRSRSRSRSR as substrate at 1 uM after 30 mins in presence of [gamma-32P]-ATP by scintillation counting method
# [26] = target: T1, Dual specificity protein kinase CLK1/CLK4; test: Inhibition of CLK1/4 in human T24 cells assessed as down regulation of HDAC1 expression at 10 uM after 3 days by Western blot analysis relative to control; type: cell-based; in short: as §1
# THP-1 = test: Cytotoxicity against human THP1 cells assessed as growth inhibition after 5 days by MTT assay; type: functional; conditions: THP-1, 120 h
# In short: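 They were seeded at 5000 cells per well onto compound or DMSO (0.2% final). Plates were kept 5 days at 37 °C in 5% CO2 with no medium change, then read by MTT.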
# [27] = target: T1, Dual specificity protein kinase CLK1/CLK4; test: Inhibition of CLK1/4 in human T24 cells assessed as down regulation of EGFR expression at 5 uM after 3 days by Western blot analysis relative to control; type: cell-based; in short: as §1
# Dual specificity protein kinase CLK3 (Mus musculus), sequence (O35492 whole entry): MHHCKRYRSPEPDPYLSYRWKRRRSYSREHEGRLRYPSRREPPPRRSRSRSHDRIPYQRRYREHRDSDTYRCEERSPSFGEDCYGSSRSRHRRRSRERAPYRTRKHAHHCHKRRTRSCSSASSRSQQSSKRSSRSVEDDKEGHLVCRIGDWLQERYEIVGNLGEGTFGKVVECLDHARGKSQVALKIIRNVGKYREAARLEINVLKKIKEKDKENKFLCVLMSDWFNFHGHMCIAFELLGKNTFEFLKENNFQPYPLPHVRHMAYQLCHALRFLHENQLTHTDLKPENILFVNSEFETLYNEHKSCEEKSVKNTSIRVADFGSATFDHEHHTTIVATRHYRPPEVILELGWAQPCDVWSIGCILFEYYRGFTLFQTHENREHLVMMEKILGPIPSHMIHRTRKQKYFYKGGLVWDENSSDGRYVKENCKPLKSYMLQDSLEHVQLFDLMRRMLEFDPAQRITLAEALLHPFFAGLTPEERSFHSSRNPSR
# Dual specificity protein kinase CLK4 (Mus musculus), sequence (O35493 whole entry, looked up): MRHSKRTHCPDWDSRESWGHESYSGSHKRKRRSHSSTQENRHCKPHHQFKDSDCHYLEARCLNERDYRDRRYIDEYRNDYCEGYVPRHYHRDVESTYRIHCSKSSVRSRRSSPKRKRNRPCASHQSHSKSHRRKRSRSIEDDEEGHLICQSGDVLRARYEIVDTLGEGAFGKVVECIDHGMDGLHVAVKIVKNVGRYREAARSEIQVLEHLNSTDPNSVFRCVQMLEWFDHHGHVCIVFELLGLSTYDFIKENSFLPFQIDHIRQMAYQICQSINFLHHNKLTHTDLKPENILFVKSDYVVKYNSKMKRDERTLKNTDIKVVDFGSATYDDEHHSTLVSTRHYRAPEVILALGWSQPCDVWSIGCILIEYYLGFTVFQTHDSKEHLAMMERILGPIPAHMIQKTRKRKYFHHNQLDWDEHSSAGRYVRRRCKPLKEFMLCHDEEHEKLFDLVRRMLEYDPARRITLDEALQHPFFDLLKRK
# Dual specificity protein kinase CLK2, sequence (O35491 whole entry): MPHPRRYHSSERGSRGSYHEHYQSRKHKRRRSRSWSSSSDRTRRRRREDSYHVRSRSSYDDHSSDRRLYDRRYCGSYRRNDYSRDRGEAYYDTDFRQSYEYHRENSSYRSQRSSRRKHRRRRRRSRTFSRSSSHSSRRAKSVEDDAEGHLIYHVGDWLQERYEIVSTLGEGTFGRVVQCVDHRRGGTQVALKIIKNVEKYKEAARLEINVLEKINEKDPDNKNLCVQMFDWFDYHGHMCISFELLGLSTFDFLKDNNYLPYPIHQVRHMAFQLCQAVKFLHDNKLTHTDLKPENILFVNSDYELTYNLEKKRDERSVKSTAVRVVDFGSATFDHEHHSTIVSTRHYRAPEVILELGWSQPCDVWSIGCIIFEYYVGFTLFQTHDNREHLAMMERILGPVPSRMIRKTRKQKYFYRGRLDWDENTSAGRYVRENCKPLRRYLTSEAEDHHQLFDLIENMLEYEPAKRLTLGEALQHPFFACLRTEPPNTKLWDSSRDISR
# Dual specificity protein kinase CLK2 (Mus musculus), sequence (O35491 whole entry, looked up): as the sequence (O35491 whole entry) above
# SRSF protein kinase 2 (Homo sapiens), sequence (P78362 whole entry, looked up): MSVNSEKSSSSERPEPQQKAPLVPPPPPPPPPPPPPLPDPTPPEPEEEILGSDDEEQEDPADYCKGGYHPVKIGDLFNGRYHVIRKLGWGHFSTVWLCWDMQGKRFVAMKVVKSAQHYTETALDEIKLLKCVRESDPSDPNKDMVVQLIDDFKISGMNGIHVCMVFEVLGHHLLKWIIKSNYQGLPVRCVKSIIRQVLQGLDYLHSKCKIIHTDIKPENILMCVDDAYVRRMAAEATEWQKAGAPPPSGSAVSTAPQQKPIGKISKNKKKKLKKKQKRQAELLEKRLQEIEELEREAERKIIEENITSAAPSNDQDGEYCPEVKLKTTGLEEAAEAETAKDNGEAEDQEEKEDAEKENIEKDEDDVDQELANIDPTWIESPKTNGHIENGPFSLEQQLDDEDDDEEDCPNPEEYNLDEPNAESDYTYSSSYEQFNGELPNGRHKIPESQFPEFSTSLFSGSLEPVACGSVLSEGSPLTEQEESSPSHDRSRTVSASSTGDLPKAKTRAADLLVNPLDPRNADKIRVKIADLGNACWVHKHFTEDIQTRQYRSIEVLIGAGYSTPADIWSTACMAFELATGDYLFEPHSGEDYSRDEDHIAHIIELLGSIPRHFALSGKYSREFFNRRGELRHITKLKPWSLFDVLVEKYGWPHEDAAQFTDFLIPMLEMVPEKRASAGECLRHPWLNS
# Dual specificity tyrosine-phosphorylation-regulated kinase 4 (Homo sapiens), sequence (Q9NR20 whole entry): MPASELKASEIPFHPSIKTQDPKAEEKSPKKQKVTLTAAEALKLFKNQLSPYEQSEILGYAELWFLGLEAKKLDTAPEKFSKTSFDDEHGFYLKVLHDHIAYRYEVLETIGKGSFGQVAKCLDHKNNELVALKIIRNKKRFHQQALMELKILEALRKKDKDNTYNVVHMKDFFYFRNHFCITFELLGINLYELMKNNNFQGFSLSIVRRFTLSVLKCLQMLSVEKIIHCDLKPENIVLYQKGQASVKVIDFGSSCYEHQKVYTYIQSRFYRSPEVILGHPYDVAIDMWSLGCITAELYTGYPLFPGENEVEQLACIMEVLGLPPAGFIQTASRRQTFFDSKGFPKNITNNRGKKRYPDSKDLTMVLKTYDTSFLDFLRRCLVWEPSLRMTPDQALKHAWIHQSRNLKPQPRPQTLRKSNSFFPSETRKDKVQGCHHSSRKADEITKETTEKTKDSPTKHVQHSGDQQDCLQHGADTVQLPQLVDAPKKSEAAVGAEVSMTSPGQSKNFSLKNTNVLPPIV
# Serine/threonine-protein kinase haspin (Homo sapiens), sequence (Q8TF76 whole entry): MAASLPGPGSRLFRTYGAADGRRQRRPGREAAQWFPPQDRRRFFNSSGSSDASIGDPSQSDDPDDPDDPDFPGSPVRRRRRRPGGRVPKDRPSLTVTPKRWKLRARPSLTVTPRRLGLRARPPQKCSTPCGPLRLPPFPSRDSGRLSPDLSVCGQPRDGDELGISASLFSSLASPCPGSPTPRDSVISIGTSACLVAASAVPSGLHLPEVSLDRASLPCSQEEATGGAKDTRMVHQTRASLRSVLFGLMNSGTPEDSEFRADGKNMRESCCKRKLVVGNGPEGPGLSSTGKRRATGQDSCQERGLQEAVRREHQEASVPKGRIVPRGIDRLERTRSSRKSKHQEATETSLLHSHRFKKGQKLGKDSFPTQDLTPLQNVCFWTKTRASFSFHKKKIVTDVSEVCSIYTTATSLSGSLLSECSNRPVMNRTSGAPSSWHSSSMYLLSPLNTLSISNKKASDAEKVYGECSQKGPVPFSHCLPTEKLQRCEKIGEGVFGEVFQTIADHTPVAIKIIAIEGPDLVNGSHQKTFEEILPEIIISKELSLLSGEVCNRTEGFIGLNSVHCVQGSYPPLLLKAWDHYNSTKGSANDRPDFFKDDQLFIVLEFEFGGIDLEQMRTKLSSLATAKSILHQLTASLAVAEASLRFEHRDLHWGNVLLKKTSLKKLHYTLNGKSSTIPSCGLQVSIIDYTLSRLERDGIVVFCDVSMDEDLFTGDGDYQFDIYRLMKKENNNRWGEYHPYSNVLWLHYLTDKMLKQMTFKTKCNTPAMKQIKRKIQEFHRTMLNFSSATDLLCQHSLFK
# Dual specificity protein kinase CLK1, sequence (P49759 whole entry, looked up): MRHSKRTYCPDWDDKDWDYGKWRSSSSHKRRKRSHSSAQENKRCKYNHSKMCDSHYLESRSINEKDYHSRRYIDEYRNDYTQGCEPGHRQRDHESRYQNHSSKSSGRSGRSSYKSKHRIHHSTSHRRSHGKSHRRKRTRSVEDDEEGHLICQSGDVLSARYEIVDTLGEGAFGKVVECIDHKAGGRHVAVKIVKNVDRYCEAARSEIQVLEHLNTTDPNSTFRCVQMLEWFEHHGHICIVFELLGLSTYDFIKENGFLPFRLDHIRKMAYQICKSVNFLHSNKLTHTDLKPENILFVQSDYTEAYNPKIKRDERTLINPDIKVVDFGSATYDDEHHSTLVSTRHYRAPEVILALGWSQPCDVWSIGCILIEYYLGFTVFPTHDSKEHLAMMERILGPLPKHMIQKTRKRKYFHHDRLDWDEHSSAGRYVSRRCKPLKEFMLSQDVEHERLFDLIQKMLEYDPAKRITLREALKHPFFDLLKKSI
# Serine/threonine-protein kinase 17A (Homo sapiens), sequence (Q9UEE5 whole entry): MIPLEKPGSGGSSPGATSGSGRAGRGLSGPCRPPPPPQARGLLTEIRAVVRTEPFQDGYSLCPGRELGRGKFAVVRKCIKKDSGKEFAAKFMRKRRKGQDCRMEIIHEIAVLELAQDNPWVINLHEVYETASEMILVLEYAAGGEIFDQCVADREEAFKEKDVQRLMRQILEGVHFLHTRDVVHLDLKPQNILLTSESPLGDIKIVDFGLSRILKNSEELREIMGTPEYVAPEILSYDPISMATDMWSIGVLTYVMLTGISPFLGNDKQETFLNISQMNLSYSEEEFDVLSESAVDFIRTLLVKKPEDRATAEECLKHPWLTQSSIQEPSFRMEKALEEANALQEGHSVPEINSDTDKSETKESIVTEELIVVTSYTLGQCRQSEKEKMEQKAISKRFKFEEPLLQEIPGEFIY
smiles,measurement,setting,value
COc1ccc2sc(C(=O)N(C)Cc3cccc(F)c3)cc2c1,inhibition,[1],44%
same,inhibition,[2],59.7%
same,Activity,MDA-MB-231 [3],inactive
same,IC50,[4],0.34 µM
same,inhibition,[5],inactive
same,IC50,[6],0.0191 µM
same,Activity,MDA-MB-231 [7],inactive
same,IC50,[8],> 20 µM
same,inhibition,[9],32%
same,Activity,T-24 [10],inactive
same,inhibition,[11],80%
same,Activity,T-24 [12],inactive
same,inhibition,[13],101%
same,inhibition,[14],47.6%
same,inhibition,[15],12%
same,inhibition,[16],48.3%
same,IC50,[17],9.5 µM
same,inhibition,[17],Dose-dependent effect
same,IC50,[18],4.2 µM
same,inhibition,[19],7%
same,Activity,T-24 [20],inactive
same,inhibition at 1 µM,[21],72%
same,inhibition,[22],86%
same,LC50,PBL,29.4 µM
same,GI50,[23],> 30 µM
same,inhibition,[24],47.5%
same,inhibition,[25],58%
same,inhibition,[26],50.2%
same,GI50,THP-1,27.2 µM
same,inhibition,[27],52.6%
